Bioassay records as filed in PubChem BioAssay.
TRAIL sens C8: viability loss with TRAIL in NB7+C8 cells, primary screen, TRAIL sensitizer project, cell-based, ATPlite luminescence; inhibition (viability loss, TRAIL sensitization), % at 10 µM; actives 1% (n = 360,000);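 active = compounds causing at least 50% loss of cell viability in the single-dose screen, relative to plate controls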
FLuc inhib CS: firefly luciferase enzyme inhibitors, primary screen, artefact control for luciferase-based inhibitor screens, biochemical, luminescence, ATPLite | inhibition, % at 10 µM | actives 1.5% (n = 200,000) | Luciferin 4-monooxygenase (Photinus pyralis), P08659 | AID 1006, 2008 | 10 min;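 active = inhibition above about 50% when tested at 10 µM, limit read from the data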
Target sequence (P08659 whole entry, looked up): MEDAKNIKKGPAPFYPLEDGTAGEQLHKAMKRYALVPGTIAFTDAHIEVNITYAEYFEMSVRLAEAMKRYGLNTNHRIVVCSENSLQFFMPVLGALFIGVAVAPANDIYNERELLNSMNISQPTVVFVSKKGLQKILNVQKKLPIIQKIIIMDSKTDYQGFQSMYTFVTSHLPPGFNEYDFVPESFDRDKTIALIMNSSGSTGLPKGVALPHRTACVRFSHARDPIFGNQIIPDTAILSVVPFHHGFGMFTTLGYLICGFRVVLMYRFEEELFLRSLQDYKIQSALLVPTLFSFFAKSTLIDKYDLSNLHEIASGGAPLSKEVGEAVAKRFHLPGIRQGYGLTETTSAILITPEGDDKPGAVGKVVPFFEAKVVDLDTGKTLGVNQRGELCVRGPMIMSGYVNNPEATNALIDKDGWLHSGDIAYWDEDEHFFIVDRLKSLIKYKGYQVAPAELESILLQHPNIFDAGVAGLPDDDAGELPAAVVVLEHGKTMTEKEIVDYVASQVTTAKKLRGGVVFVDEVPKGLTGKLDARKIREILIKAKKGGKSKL
FLuc stim CS: FLuc activators, initial screening, artefact control for FLuc-dependent activation tests, biochemical, ATPlite luminescence; Luciferin 4-monooxygenase (Photinus pyralis), P08659; ATPlite luciferase biochemical, 10 min; 0 = ATP-free wells, 1 = DMSO control; 200,000 tested, under 10 active; activation factor at 10 µM;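 active = luciferase activation factor, scaled between plate controls, of at least 2 with compound at 10 µM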
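Assay system: Luciferase/luciferin detection reagent, cell-free biochemical luciferase assay / Read-out: luciferase activation / Benchmarks: No-ATP low control, compound-free enzyme-plus-ATP high control / Medium: PBS buffer for ATP / Detection: luminescence measurement of luciferase light output / Schedule: 10 min at ambient temperature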
PPC-1+TRAIL kill: compounds killing PPC-1 cancer cells with TRAIL present, primary screen, TRAIL potentiator project, ATPLite luminescence, uHTS | cell killing (% activity), % at 4 µM or 5 µM | PPC-1 cells + TRAIL, ATPLite viability luminescence | actives 0.41% (n = 220,000) | AID 1443, 2008;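 active = cell killing above 50% in the first pass at 4 µM, then a duplicate retest at 5 µM averaging 50% or more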
Platelet DG rel: inhibitors of platelet dense granule secretion, primary screen, cell-based, MLPCN, human platelets; human platelet-rich plasma, SFLLRN dense granule ATP release, luminescence; inhibition, %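 (compounds screened at 7.5 µM in platelet-rich plasma)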; actives 0.22% (n = 300,000);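 active = mean replicate score, as percent of positive control, at or above 50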
Of the large screens only hits and unclear results are named; the others gave an inactive call. Shown are actives, neighbours in structure and some others; about 1.6% of the full set was active somewhere.

CC1=CC2OC3CC4OC(=O)C=CC=CC(=O)OCCC(C)C(O)C(=O)OCC2(CC1O)C4(C)C31CO1 (configuration not stated)	TRAIL sens C8 72.5 (no result: FLuc inhib CS, FLuc stim CS, PPC-1+TRAIL kill, Platelet DG rel)
c1ccc2c(c1)CSc1ccccc1C2C1=NCCN1 (configuration not stated)	none
O=C(NCC1=C(c2cccc3ccccc23)C[C@@H]2CC[C@H]1N2Cc1ccco1)c1cccs1	none (no result: FLuc inhib CS, FLuc stim CS, PPC-1+TRAIL kill, Platelet DG rel)
COc1ccc(-n2nnnc2C(c2ccccc2OC(F)(F)F)N2CCC3(CC2)C(=O)NCN3c2ccccc2)cc1 (configuration not stated)	none (no result: FLuc inhib CS, FLuc stim CS, PPC-1+TRAIL kill, Platelet DG rel)
CC1=C(C)CN2CC(C#N)=C(N)C2C1 (configuration not stated)	none (no result: FLuc inhib CS, FLuc stim CS, PPC-1+TRAIL kill, Platelet DG rel)
CCC(=NCCc1ccccc1)c1c(O)[nH]c(=O)[nH]c1=O	Platelet DG rel 73.2 (no result: FLuc inhib CS, FLuc stim CS)
CC[n+]1c(/C=C/C=C/c2ccc(N(C)C)cc2)sc2ccccc21	TRAIL sens C8 63.3 (no result: FLuc inhib CS, FLuc stim CS)
CC(C)CCn1c(=O)c(C(=O)Nc2ccccc2S(N)(=O)=O)c(O)c2ccccc21	TRAIL sens C8 52.5
O=C1NCN(c2ccccc2)C12CCN(C(CCc1ccccc1)c1nnnn1C1CCCCC1)CC2 (configuration not stated)	none (no result: FLuc inhib CS, FLuc stim CS, PPC-1+TRAIL kill, Platelet DG rel)
Oc1ccc(-[n+]2c(-c3ccccc3)cc(-c3ccccc3)cc2-c2ccccc2)cc1	TRAIL sens C8 64.8 (no result: FLuc inhib CS, FLuc stim CS, PPC-1+TRAIL kill)
CCn1nc(/C=C/c2ccccc2)nc2c(=O)n(C)c(=O)nc1-2	none
C[C@H]1CN([C@@H](C)CO)C(=O)CCCn2nncc2CO[C@H]1CN(C)C(=O)Oc1ccc2ccccc2c1	none (no result: FLuc inhib CS, FLuc stim CS, PPC-1+TRAIL kill, Platelet DG rel)
Cc1[nH]nc2ccc(-c3cncc(OC[C@@H](N)Cc4c[nH]c5ccccc45)c3)cc12	TRAIL sens C8 90.1 (no result: FLuc inhib CS, FLuc stim CS, PPC-1+TRAIL kill, Platelet DG rel)
CCCCn1c(=O)c(C(=O)Nc2ccccc2C)c(O)c2ccccc21	none (no result: FLuc inhib CS, FLuc stim CS, PPC-1+TRAIL kill)
CC(=O)OC1C(=O)OCC23CCC4(C)OC4C2OC2CC(OC(=O)C=CC=CC(=O)OCCC1C)C3(C)C21CO1 (configuration not stated)	TRAIL sens C8 64.3 (no result: FLuc inhib CS, FLuc stim CS, PPC-1+TRAIL kill, Platelet DG rel)
FC(F)(F)c1ccc(-c2ccc3c(c2)CNCc2cnnn2-3)cc1	none (no result: FLuc inhib CS, FLuc stim CS, PPC-1+TRAIL kill, Platelet DG rel)
O=C(/C=C/c1ccccc1)c1c(O)n(CCc2ccccc2)c(=O)[nH]c1=O	none
Cc1cc(C(=O)CS(=O)(=O)c2ccc(F)cc2)cc(C)c1OC(=O)N(C)C	FLuc inhib CS 62.6
COc1ccc(-[n+]2c(-c3ccccc3)cc(-c3ccccc3)cc2-c2ccccc2)cc1	none (no result: TRAIL sens C8, FLuc inhib CS, FLuc stim CS, PPC-1+TRAIL kill)
CCOC(=O)CNC(=O)N1Cc2cc(-c3cccc(F)c3)ccc2-n2nncc2C1	none (no result: FLuc inhib CS, FLuc stim CS, PPC-1+TRAIL kill, Platelet DG rel)
CC1=CC2OC3CC4OC(=O)C=CC=CC(C(C)O)OCC(O)C(C)CC(=O)OCC2(CC1O)C4(C)C31CO1 (configuration not stated)	TRAIL sens C8 69.0 (no result: FLuc inhib CS, FLuc stim CS, PPC-1+TRAIL kill, Platelet DG rel)
CC(O)C1C=CC=CC(=O)OC2CC3OC4C5OC5(C)CCC4(COC(=O)C4OC4(C)C(O)CO1)C2(C)C31CO1 (configuration not stated)	TRAIL sens C8 60.8 (no result: FLuc inhib CS, FLuc stim CS, PPC-1+TRAIL kill, Platelet DG rel)
Cc1ccc(NC(=O)CN2C(=O)CN=C(c3ccccc3)c3cc(Cl)ccc32)cc1	TRAIL sens C8 57.0
C[C@@H]1COc2cccc(N3CCN(C)CC3)c2S(=O)(=O)N1	none (no result: FLuc inhib CS, FLuc stim CS, PPC-1+TRAIL kill, Platelet DG rel)
CCCCn1nnnc1C(CCSC)N1CCC(n2c(=O)[nH]c3ccccc32)CC1 (configuration not stated)	none (no result: FLuc inhib CS, FLuc stim CS, PPC-1+TRAIL kill, Platelet DG rel)
C=C(C)CSc1nnc([C@@H](N)Cc2c[nH]c3ccccc23)o1	none
COC(COC(N)=O)C1=C(N2CC2)C(=O)C(C)=C(N2CC2)C1=O (configuration not stated)	TRAIL sens C8 74.0 (no result: FLuc inhib CS, FLuc stim CS, PPC-1+TRAIL kill, Platelet DG rel)
COc1cc(/C=C/C(=O)c2c(O)n(CCc3ccccc3)c(=O)[nH]c2=O)ccc1O	FLuc inhib CS 55.5
COC(=O)C1=C(c2ccc(OCc3ccccc3)c(F)c2)C[C@@H]2CC[C@H]1N2C	none (no result: FLuc inhib CS, FLuc stim CS, PPC-1+TRAIL kill, Platelet DG rel)
O=C1NCN(c2ccccc2)C12CCN(C(c1ccccc1OC(F)(F)F)c1nnnn1C1CCCC1)CC2 (configuration not stated)	none (no result: FLuc inhib CS, FLuc stim CS, PPC-1+TRAIL kill, Platelet DG rel)
CCn1nc(-c2cccs2)nc2c(=O)n(C)c(=O)nc1-2	TRAIL sens C8 95.2 (no result: Platelet DG rel)
Brc1ccc2c(c1)C(OC1CN3CCC1CC3)c1ccccc1CS2 (configuration not stated)	PPC-1+TRAIL kill 82.0
